Holding throughout (format): functional
Test [1] concerns Escherichia coli. Description: Antimicrobial activity against Escherichia coli O157:H7 ATCC 43894 assessed as growth inhibition rate at 143.24 mg/l after 72 hr by spectrophotometry. The following applies: O157:H7 ATCC 43894, 72 h, read-out: GI.
Test [2] relates to Bacillus cereus. Description: Antimicrobial activity against Bacillus cereus ATCC 11778 assessed as growth inhibition rate at 143.24 mg/l after 72 hr by spectrophotometry. Particulars: ATCC 11778, 72 h, read-out: GI. An outline of the steps: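 Pure volatile compounds (purity >95%; one at 90%) were tested against B. cereus ATCC 11778. The strain was grown at 30 °C in nutrient broth for 24 h, then subcultured for 18 h. Optical density was read in a Bioscreen C every 24 h for 72 h, with 10% Tween 80 as the control.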

Test [3] has as its system Staphylococcus aureus. Briefly: Antimicrobial activity against Staphylococcus aureus ATCC 25923 assessed as growth inhibition rate at 143.24 mg/l after 72 hr by spectrophotometry. The following applies: ATCC 25923, 72 h, read-out: GI.
In test [4] the test system is Salmonella typhimurium. Description: Antimicrobial activity against Salmonella enterica subsp. enterica serovar Typhimurium ATCC 14028 assessed as growth inhibition rate at 143.24 mg/l after 72 hr by spectrophotometry. Particulars: ATCC 14028, 72 h, read-out: GI. In short, it runs like this: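 Salmonella Typhimurium ATCC 14028 grown in nutrient broth at 30 °C, precultured 24 h, then subcultured 1:100 for 18 h before testing. Single volatile compounds (>95% pure) were added. OD was read every 24 h over 72 h in a Bioscreen C, with 10% Tween 80 as the comparison control.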

Test [5] concerns Vibrio parahaemolyticus. Briefly: Antimicrobial activity against Vibrio parahaemolyticus ATCC 33844 assessed as growth inhibition rate at 143.24 mg/l after 72 hr by spectrophotometry. Particulars: ATCC 33844, 72 h, read-out: GI.
Test [6] deals with Listeria monocytogenes. Description: Antimicrobial activity against Listeria monocytogenes ATCC 19111 assessed as growth inhibition rate at 143.24 mg/l after 72 hr by spectrophotometry. Particulars: ATCC 19111, 72 h, read-out: GI. An outline of the steps: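 L. monocytogenes was grown at 30 °C in tryptic soy broth, subcultured for 18 h, and exposed to pure volatile compounds (>95% purity). Growth was followed by Bioscreen C optical density every 24 h for 72 h against a 10% Tween 80 control.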

With `C=C1CC[C@@H]2[C@H]([C@@H]3[C@H](C)CC[C@@H]13)C2(C)C` [(-)-AROMADENDRENE II], the inhibition of growth at 143.24 µg/mL in test [1] came to 24.2%; in test [2] it was 72.3%; in test [3], 61.5%; in test [4], 36.4%; in test [5] it was 45.6%; in test [6], 28%.

The record behind these values is ChEMBL document CHEMBL3046951, “Volatile constituents from the leaves of Callicarpa japonica Thunb. and their antibacterial activities” (2004).
